An excerpt weighted towards active compounds, which were near 5.5% of everything screened.
STAT3 act: IL-6 driven STAT3 reporter potentiators, primary screen, U3A cells, luciferase, luminescence, MLSCN library | IL-6 STAT3-luciferase reporter; 100% = signal with IL-6 EC80 alone | activation (% of control), % at 5.6 µM | 0.91% of 190,000 active;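 active = activation above the screen-wide mean of compound activation plus 3 SD, cut at about 130% in these data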
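Assay system – human STAT1-deficient U3A cells with stable STAT3-luciferase reporter · Also added – IL-6 (33 ng/mL) · Schedule – compound 1 h, then IL-6 6 h at 37 °C · Technique – reporter luminescence signal · Evaluation – % activation versus median of IL-6-stimulated wells · Benchmarks – IL-6-only wells as 100% reference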
KCC2 mod: KCC2 cotransporter modulators, thallium flux, primary screen, cell-based, HEK293 KCC2, FluoZin-2 fluorescence, MLSMR. Solute carrier family 12 member 5 (Homo sapiens), Q9H2X9. 2.2% of 190,000 active. KCC2 cells, thallium flux FluoZin-2 fluorescence. AID 1456, 2008. B-score of Tl+ flux slope (higher = more flux/activation; lower = inhibition) at 10 µM;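 active = thallium flux slope and its plate-corrected score both differing from the plate sample mean at a set confidence after two filtering rounds, in either direction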;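 note: slope of fluorescence scaled to starting intensity during 10 to 20 s after thallium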
Target sequence (Q9H2X9 whole entry, looked up): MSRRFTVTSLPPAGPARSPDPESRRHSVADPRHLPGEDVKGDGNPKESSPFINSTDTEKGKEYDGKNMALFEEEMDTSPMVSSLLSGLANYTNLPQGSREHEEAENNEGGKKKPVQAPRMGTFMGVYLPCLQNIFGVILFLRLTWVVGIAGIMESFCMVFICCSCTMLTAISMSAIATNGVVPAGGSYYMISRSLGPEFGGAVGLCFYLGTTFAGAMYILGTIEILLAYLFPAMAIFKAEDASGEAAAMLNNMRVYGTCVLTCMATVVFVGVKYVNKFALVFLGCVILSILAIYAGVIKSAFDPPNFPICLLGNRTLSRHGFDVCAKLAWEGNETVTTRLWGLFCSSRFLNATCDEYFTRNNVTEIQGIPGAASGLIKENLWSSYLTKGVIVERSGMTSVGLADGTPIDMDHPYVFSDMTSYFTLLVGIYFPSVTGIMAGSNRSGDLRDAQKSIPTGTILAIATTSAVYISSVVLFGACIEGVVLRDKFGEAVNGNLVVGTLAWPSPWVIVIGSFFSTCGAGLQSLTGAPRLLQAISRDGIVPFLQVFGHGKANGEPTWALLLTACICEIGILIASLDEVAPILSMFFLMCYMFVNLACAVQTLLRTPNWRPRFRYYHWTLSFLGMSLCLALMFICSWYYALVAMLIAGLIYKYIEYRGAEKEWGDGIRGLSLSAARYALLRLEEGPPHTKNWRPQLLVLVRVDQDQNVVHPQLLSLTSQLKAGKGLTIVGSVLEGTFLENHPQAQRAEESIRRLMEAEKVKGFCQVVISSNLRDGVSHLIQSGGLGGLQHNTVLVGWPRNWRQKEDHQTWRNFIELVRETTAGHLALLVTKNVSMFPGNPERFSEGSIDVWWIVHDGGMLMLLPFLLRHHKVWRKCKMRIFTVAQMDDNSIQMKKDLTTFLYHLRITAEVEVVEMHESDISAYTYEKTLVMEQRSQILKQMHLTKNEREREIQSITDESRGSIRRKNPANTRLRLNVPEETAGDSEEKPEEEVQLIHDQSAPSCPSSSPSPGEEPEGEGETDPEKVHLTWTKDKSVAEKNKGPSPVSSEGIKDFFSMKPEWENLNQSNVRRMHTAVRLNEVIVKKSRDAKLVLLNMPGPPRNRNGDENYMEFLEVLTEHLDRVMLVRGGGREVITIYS
HSV augment: enhancers of HSV replication in host cells, fold increase, host cell viability. HSV replication augmentation in cells. maximum fold increase. AID 1956, 2009. 0.005% of 220,000 active; in the data active = maximum fold increase above about 1.5; inconclusive = no clear call, values can overlap the other calls; tested in PC3 cells
STAT3 inh: IL-6 driven STAT3 reporter inhibitors, primary screen, U3A cells, luciferase, luminescence, MLSCN library. AID 862, 2007. inhibition, % at 5.5 µM. 0.89% of 190,000 active. IL-6 STAT3-luciferase reporter; host cell line lacks STAT1;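 active = inhibition above the mean inhibition across all screened compounds plus 3 SD, cut at about 44% in these data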
STAT1 activator: STAT1 signaling activators, primary screen, cell-based, HTS, luciferase reporter | activation (% of control), % at 5.5 µM | NIH 3T3 STAT1-luciferase reporter, IFN-gamma, luminescence; 100% = IFN-gamma alone, no compound | AID 932, 2007 | 2.6% of 200,000 active;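 active = activation above the screen-wide mean activation plus 3 SD, cut at about 130% in these data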
STAT1 blocker: STAT1 signaling inhibitors, primary screen, cell-based, HTS, luciferase reporter | NIH 3T3 STAT1-luciferase reporter, IFN-gamma, luminescence | inhibition, % at 5.5 µM | 0.35% of 200,000 active | AID 920, 2007;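 active = inhibition above a set limit, the mean inhibition across all tested compounds plus 3 SD, cut at about 34% in these data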
STAT1 act conf: STAT1 signaling activators, confirmation, cell-based, HTS, luciferase reporter | shares compounds with STAT1 activator | NIH 3T3 STAT1-luciferase reporter, IFN-gamma potentiation, luminescence; 100% = IFN-gamma EC80 alone, no compound | activation (% of control), % at 5.7 µM | 97% of 1,200 active;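 active = activation above a set limit carried over from the earlier primary STAT1 screen, cut at about 140% in these data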
NFkB act: NF-kB reporter activators, TNF-alpha stimulated, counter-screen for STAT1 activator project, cell-based, HEK293T, luciferase luminescence; 100% = TNF-alpha with vehicle only; AID 1306, 2008; activation (% of control), % at 5.7 µM; shares compounds with STAT1 activator; 43% of 1,200 active;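 active = activation above the mean of solvent-only control wells plus 3 SD, set per campaign, cut at about 130% in these data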;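 note: TNF-alpha given at a submaximal dose yielding about 80% of full reporter signal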
STAT3 act STAT1c: STAT3 reporter activation by STAT1 hits, confirmation, counter-screen for STAT1 activator project, U3A cells, luciferase, luminescence | shares compounds with STAT1 activator | IL-6; cells lack STAT1; 100 = IL-6 alone, no compound effect | activation (% of control), % at 5.7 µM | 46% of 1,200 active | AID 1316, 2008;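 active = activation above the solvent-only control well mean plus 3 SD, set per plate batch, cut at about 110% in these data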;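 note: higher means more STAT3 reporter activation so hits are non-selective activators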
Of the large screens only hits and unclear results are named; the others gave an inactive call (follow-up assays come after a bar, where shown).

Brc1ccc2nc(-c3c[nH]c4ccccc34)cn2c1	STAT1 activator 194 | STAT1 act conf 287 | NFkB act 143 | STAT3 act STAT1c 113
Cc1cc(C)nc(NC(=O)Nc2ccc3c(c2)OCO3)c1	STAT1 activator 156 | STAT1 act conf 204 | NFkB act inactive | STAT3 act STAT1c inactive
Cc1cc(SCC(=O)N(C)C2CCS(=O)(=O)C2)nc2c(C)cccc12 (centres undefined)	none
CN(C)c1cc(Cl)c2nonc2c1N	none (no result: STAT3 act, STAT3 inh, STAT1 activator, STAT1 blocker)
O=C(Nc1nc2c(s1)CCCC2)c1ccc2ncsc2c1	STAT1 activator 181.5 (no result: HSV augment) | STAT1 act conf 270.5 | NFkB act 138.8 | STAT3 act STAT1c 111.1
Cc1cc2cc(CCNC(=O)c3cccs3)c(=O)[nH]c2cc1C	STAT1 activator 151 (no result: HSV augment) | STAT1 act conf 176 | NFkB act inactive | STAT3 act STAT1c inactive
COc1ccc(-c2csc(-c3ccc(C(=O)O)cc3)n2)cc1	STAT1 activator 182.1 | STAT1 act conf 242.0 | NFkB act 146.0 | STAT3 act STAT1c 144.2
O=C(Cc1cccs1)N(Cc1ccco1)C1(C(=O)NC2CCCC2)CCCCC1	none
O=[N+]([O-])c1ccccc1/C=C/C=N/N1CCCCC1	STAT1 activator 155 | STAT1 act conf 178 | NFkB act inactive | STAT3 act STAT1c 111
Cc1cc2nc(N=C(N)N)nc(C)c2cc1C	none
OCCOCCNc1ncnc2c1cnn2-c1ccc(Cl)cc1	STAT1 activator 157 | STAT1 act conf 225 | NFkB act 133 | STAT3 act STAT1c 116
COC(=O)CSc1nc(-c2ccccc2)nc2ccccc12	none
COc1ccc(C)cc1-n1nnnc1SC/C(O)=C(\C#N)c1nc2ccccc2[nH]1	none
Clc1ccc(/C=N/Nc2ncnc3ccccc23)cc1Cl	STAT1 activator 158 (no result: HSV augment) | STAT1 act conf 208 | NFkB act 151 | STAT3 act STAT1c 135
Cc1ccc(OCc2nc(-c3ccccc3)no2)c(C)c1	STAT1 activator 163.2 | STAT1 act conf 185.1 | NFkB act inactive | STAT3 act STAT1c inactive
O/N=C/c1ccc(OCc2ccccc2)c(Cl)c1	STAT1 activator 162 | STAT1 act conf 203 | NFkB act 134 | STAT3 act STAT1c 119
O=[N+]([O-])c1ccc2cn(-c3ccccc3)nc2c1	STAT1 activator 152 | STAT1 act conf 196 | NFkB act 135 | STAT3 act STAT1c inactive
Clc1ccc2nc3c4ccccc4cnn3c2c1	STAT1 activator 166.0 | STAT1 act conf 237.6 | NFkB act inactive | STAT3 act STAT1c 162.1
CNC(=S)Nc1ccc(N2CCN(c3ccc(C(F)(F)F)cn3)CC2)nc1	none (no result: STAT3 act, STAT3 inh, STAT1 activator, STAT1 blocker)
Cc1ccc(CNC(=O)c2cc3c(s2)CN(Cc2ccccc2)C3)cc1	none
CCCC(=O)Nc1cc(=O)n(C)c(=O)n1C	none (no result: KCC2 mod)
Cc1cccc(NC(=O)Nc2ccc(C#N)cc2)n1	STAT1 activator 208 | STAT1 act conf 141 | NFkB act 136 | STAT3 act STAT1c 125
Cc1c(-c2nc(N)nc(Nc3ccccc3F)n2)oc2ccccc12	STAT1 activator 198 (no result: KCC2 mod) | STAT1 act conf 232 | NFkB act 141 | STAT3 act STAT1c 114
O=C(CC(=O)c1ccccc1)Nc1ccc2c(c1)OCCO2	STAT1 activator 158.6 | STAT1 act conf 191.7 | NFkB act inactive | STAT3 act STAT1c 117.4
c1ccc(OCc2cc(-c3ccccc3)no2)cc1	STAT1 activator 152 | STAT1 act conf 169 | NFkB act inactive | STAT3 act STAT1c inactive
O=C(Nc1ccc2c(c1)OCCO2)c1ccc(Br)s1	STAT1 activator 183.7 | STAT1 act conf 254.6 | NFkB act inactive | STAT3 act STAT1c inactive
Cc1cccnc1NC(=O)c1cc2ccccc2oc1=O	STAT1 activator 156 | STAT1 act conf 191 | NFkB act inactive | STAT3 act STAT1c 117
COc1cc(Cl)ccc1NC(=O)COc1ccccc1C(=O)N1CCN(c2ccc(O)cc2)CC1	none (no result: KCC2 mod, HSV augment)
Cc1cccc(C)c1NC1=NC(=S)N(c2ccc(C(=O)O)cc2)C12CCCCC2	none
O=c1c2c3c(sc2nc(NCCO)n1Cc1ccco1)CCCCC3	none
CCCc1cc(=O)[nH]c(SCC(=O)c2[nH]c(C)c(C(=O)OCC)c2C)n1	none
Fc1ccccc1/C=N/Nc1ncnc2ccccc12	none
Cc1nc(NC(=O)CSc2nnc(Cn3nnc4ccccc43)n2C)sc1C	none
Nc1nonc1-c1noc(COc2ccccc2Cl)n1	STAT1 activator 166 | STAT1 act conf 219 | NFkB act 139 | STAT3 act STAT1c 116
C=CCOC(=O)c1ccc(-n2cnc(C)n2)nc1	none
COc1ccc(NC(=S)Nc2ccc3snnc3c2)cc1	none (no result: KCC2 mod)
CCCCCCC(=O)NC(Nc1ccc(S(N)(=O)=O)cc1)C(Cl)(Cl)Cl (centres undefined)	none
CCCC(=O)c1c(NCCO)cc(C)oc1=O	none
COc1ccc(C(=O)/C=C/Nc2cccc(C)n2)cc1OC	STAT1 activator 171 | STAT1 act conf 209 | NFkB act inactive | STAT3 act STAT1c inactive
CCC(=O)Nc1ccc2c(c1)ncn2-c1ccc(C)cc1	STAT1 activator 162 | STAT1 act conf 183 | NFkB act 136 | STAT3 act STAT1c 135
Cc1cccc(NC(=O)c2nc[nH]c2C(=O)N[C@@H](CC(C)C)C(=O)OC(C)(C)C)c1	none (no result: STAT3 act, STAT3 inh, STAT1 activator, STAT1 blocker)
COc1ccccc1OCc1cc(-c2ccccc2)no1	STAT1 activator 161 | STAT1 act conf 184 | NFkB act 138 | STAT3 act STAT1c inactive

Assay outcomes: PubChem, several laboratories
